Data as given in ChEMBL document CHEMBL4414566, “Cytotoxicity and Anti-inflammatory Properties of Apigenin-Derived Isolaxifolin” (J Nat Prod, 2019).
Calls of active or inactive are those of the source. The rule behind the calls is not given here.

Experiments:
RAW264.7 [1] = test: Antiinflammatory activity against LPS-activated mouse RAW264.7 cells assessed as reduction in IL6 mRNA expression at 3.1 uM preincubated with LPS for 24 hrs followed by compound addition and measured after 24 hrs by qRT-PCR analysis; format: functional, cell-based
Method in brief: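 RAW 264.7 cells (DMEM, 10% FBS, 37 °C, 5% CO2) seeded at 1 × 10^5/well and held 4 h. LPS 1.0 μg/mL was added for 24 h, then medium was replaced with test agent (0.8, 1.6, 3.1 μM or 2.3, 4.6, 9.2 μM) for 24 h. TNF-α and IL-6 transcripts were quantified by real-time qPCR against GAPDH. Triplicates, mean ± SD.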

MDA-MB-231 [2] = test: Induction of cell cycle arrest in human MDA-MB-231 cells assessed as accumulation of cells at G0/G1 phase at 12.4 uM incubated for 48 hrs by PI/RNase staining based flow cytometric analysis (reference value: 50.4%); format: functional
Method in brief: (§1)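 Cell-cycle analysis: MDA-MB-231 cells were preincubated 24 h, then treated with 8.6, 12.4 or 17.3 μM for 48 h. Cells were pelleted, fixed in 75% ethanol at −20 °C overnight, and stained with PI/RNase for 15 min in the dark at ambient temperature. About 10 000 cells per well were analyzed by flow cytometry for DNA content.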

MDA-MB-231 [3] = test: Induction of mitochondrial membrane potential loss in human MDA-MB-231 cells cell population with mitochondrial membrane potential collapse by measuring green fluorescence at 17.3 uM incubated for 48 hrs by JC1 staining based flow cytometric analysis (reference value: 7.96%); format: functional
Method in brief: (§2)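 MDA-MB-231 cells in DMEM/10% FBS exposed 48 h to 0, 8.6, 12.4 or 17.3 μM. Harvested cells stained with JC-1 for 15 min in the dark, then analysed by flow cytometry. Excitation 488 nm; green emission read at 525 nm, red at 590 nm. Output given as percent green-to-red fluorescence intensity ratio. Triplicate, mean ± SD.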

MDA-MB-231 [4] = test: Induction of mitochondrial membrane potential loss in human MDA-MB-231 cells assessed as cell population with intact mitochondrial membrane potential by measuring red fluorescence at 8.6 uM incubated for 48 hrs by JC1 staining based flow cytometric analysis (reference value: 92.04%); format: functional; method in brief: as §2
MDA-MB-231 [5] = test: Antiproliferative activity against human MDA-MB-231 cells assessed as cell viability at 17.3 uM incubated for 48 hrs by methylene blue assay relative to control; format: functional; details: MDA-MB-231, 48 h, read-out: Activity
Method in brief: (§3)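 MDA-MB-231, MCF-7, HepG2 and LNCaP cells were grown in DMEM; HCT-116 and LO-2 in RPMI-1640; all with 10% FBS at 37 °C, 5% CO2. Cells seeded at 1.5 × 10^5 cells/mL and incubated overnight (~12 h), then exposed to 6.2–30.9 μM or 23.1–185.0 μM (final DMSO <0.1%) for 48 h. Read by methylene blue staining; viability = Abs treated/Abs untreated × 100%, triplicate.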

MDA-MB-231 [6] = test: Induction of apoptosis in human MDA-MB-231 cells assessed as late apoptotic cells at 17.3 uM incubated for 48 hrs by annexin V-FITC/PI based flow cytometric analysis (Rvb= 2.82%); format: functional
MDA-MB-231 [7] = test: Induction of cell cycle arrest in human MDA-MB-231 cells assessed as accumulation of cells at S phase at 8.6 uM incubated for 48 hrs by PI/RNase staining based flow cytometric analysis (reference value: 39.2%); format: functional; method in brief: as §1
MDA-MB-231 [8] = test: Induction of cell cycle arrest in human MDA-MB-231 cells assessed as accumulation of cells at S phase at 12.4 uM incubated for 48 hrs by PI/RNase staining based flow cytometric analysis (reference value: 39.2%); format: functional; method in brief: as §1
HepG2 = test: Antiproliferative activity against human HepG2 cells assessed as cell viability at 24.7 uM incubated for 48 hrs by methylene blue assay relative to control; format: functional; details: HepG2, 48 h, read-out: Activity; method in brief: as §3
MDA-MB-231 [9] = test: Induction of apoptosis in human MDA-MB-231 cells assessed as necrotic cells at 8.6 uM incubated for 48 hrs by annexin V-FITC/PI based flow cytometric analysis (Rvb= 0.74%); format: functional
MDA-MB-231 [10] = test: Induction of cell cycle arrest in human MDA-MB-231 cells assessed as increase in accumulation of cells at G0/G1 phase incubated for 48 hrs by PI/RNase staining based flow cytometric analysis; format: functional
Method in brief: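 Cells grown 24 h in DMEM/10% FBS at 37 °C, 5% CO2, then exposed 48 h to 8.6, 12.4 or 17.3 μM. Pelleted, fixed in 75% ethanol at −20 °C overnight, stained with PI-containing RNase 15 min in the dark at ambient temperature. About 10 000 cells per well analysed by flow cytometry. Triplicate, mean ± SD.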

RAW264.7 [11] = test: Inhibition of nitric oxide production in mouse RAW264.7 cells at 0.8 to 3.1 uM measured after 24 hrs by griess reagent based assay; format: functional, cell-based
MDA-MB-231 [12] = test: Induction of cell cycle arrest in human MDA-MB-231 cells assessed as accumulation of cells at G0/G1 phase at 8.6 uM incubated for 48 hrs by PI/RNase staining based flow cytometric analysis (reference value: 50.4%); format: functional; method in brief: as §1
MDA-MB-231 [13] = test: Induction of apoptosis in human MDA-MB-231 cells assessed as early apoptotic cells at 12.4 uM incubated for 48 hrs by annexin V-FITC/PI based flow cytometric analysis (Rvb= 0.24%); format: functional
MDA-MB-231 [14] = test: Induction of apoptosis in human MDA-MB-231 cells assessed as increase in nuclear chromatin condensation incubated for 48 hrs by Hoechst 33258 staining based fluorescence microscopic method; format: functional, cell-based
Method in brief: (§4)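 MDA-MB-231 cells were grown 24 h and treated with 8.6, 12.4 or 17.3 μM for 48 h. They were then fixed 10 min, washed three times in PBS and stained 5 min with Hoechst 33258. Nuclear condensation was imaged by fluorescence microscopy (excitation 350 nm, emission 460 nm).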

MDA-MB-231 [15] = test: Induction of cell cycle arrest in human MDA-MB-231 cells assessed as accumulation of cells at G2/M phase at 12.4 uM incubated for 48 hrs by PI/RNase staining based flow cytometric analysis (reference value: 10.4%); format: functional; method in brief: as §1
[16] = Cytotoxicity against mouse RAW264.7 cells assessed as reduction in cell viability incubated for 24 hrs by MTT assay; format: cell-based; details: read-out: MNCC
Method in brief: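 MTT viability assay: RAW 264.7 cells seeded at 2.5 × 10^4 cells/well, cultured 12 h, then given five concentrations from serial dilution (up to 6.2 or 9.2 μM; final DMSO <1%) for 24 h. Viability was calculated relative to untreated blank control; n = 3, mean ± SD.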

MDA-MB-231 [17] = test: Induction in apoptosis in human MDA-MB-231 cells assessed as apoptotic cell bodies formation at 17.3 uM incubated for 48 hrs by Hoechst 33258 staining based fluorescence microscopic method; format: functional; method in brief: as §4
MDA-MB-231 [18] = test: Induction of cell cycle arrest in human MDA-MB-231 cells assessed as accumulation of cells at S phase at 17.3 uM incubated for 48 hrs by PI/RNase staining based flow cytometric analysis (reference value: 39.2%); format: functional; method in brief: as §1
MDA-MB-231 [19] = test: Induction of apoptosis in human MDA-MB-231 cells assessed as viable cells at 17.3 uM incubated for 48 hrs by annexin V-FITC/PI based flow cytometric analysis (Rvb= 96.21%); format: functional; details: MDA-MB-231, 48 h, read-out: Activity

## CC(C)=CCc1c2c(c(O)c3c(=O)cc(-c4ccc(O)cc4)oc13)C=CC(C)(C)O2 [LAXIFOLIN]
RAW264.7 [1]
  Activity: Active
MDA-MB-231 [2]
  Activity: 60.2%
MDA-MB-231 [3]
  Activity: 26.75%
MDA-MB-231 [4]
  Activity: 83.51%
MDA-MB-231 [5]
  viability at 17.3 µM: 20%
MDA-MB-231 [6]
  Activity: 24.55%
MDA-MB-231 [7]
  Activity: 29.5%
MDA-MB-231 [8]
  Activity: 28.2%
HepG2
  viability at 24.7 µM: 20%
MDA-MB-231 [9]
  Activity: 1.04%
MDA-MB-231 [10]
  Activity: Dose-dependent effect
RAW264.7 [11]
  inhibition: Active
MDA-MB-231 [12]
  Activity: 59.5%
MDA-MB-231 [13]
  Activity: 0.58%
MDA-MB-231 [14]
  Activity: Dose-dependent effect
MDA-MB-231 [15]
  Activity: 11.6%
[16]
  MNTC at 24 h: 3.1 µM
MDA-MB-231 [17]
  Activity: Active
MDA-MB-231 [18]
  Activity: 26.8%
MDA-MB-231 [19]
  viability at 17.3 µM: 68.9%
